Here are results for 13 compounds from ChEMBL document CHEMBL1156226, “Synthesis and structure-activity relationship studies of peptidomimetic PKB/Akt inhibitors: the significance of backbone interactions” (Bioorg Med Chem, 2010).

Series [1] deals with T1, RAC-alpha serine/threonine-protein kinase (Homo sapiens, UniProt P31749). Kind of series: Inhibition of PKB at 5 uM by radioactive kinase assay relative to control. In a few lines: (§1)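 PKB/Akt enzyme HisAPHPKBEEEFlag, partly purified in one step on Ni-NTA agarose. The radioactive kinase reaction contains 50 mM Hepes pH 7.4, 0.1 mM EGTA, 0.1% 2-mercaptoethanol, 10 mM magnesium acetate, 3 uM RPRTSSF peptide substrate, 10 uM [γ32P]ATP and 0.005 units enzyme. Inhibition is given as percent reduction of activity against a no-inhibitor control. IC50 values, with 95% confidence ranges, come from curve fitting.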
T1 sequence (P31749 whole entry): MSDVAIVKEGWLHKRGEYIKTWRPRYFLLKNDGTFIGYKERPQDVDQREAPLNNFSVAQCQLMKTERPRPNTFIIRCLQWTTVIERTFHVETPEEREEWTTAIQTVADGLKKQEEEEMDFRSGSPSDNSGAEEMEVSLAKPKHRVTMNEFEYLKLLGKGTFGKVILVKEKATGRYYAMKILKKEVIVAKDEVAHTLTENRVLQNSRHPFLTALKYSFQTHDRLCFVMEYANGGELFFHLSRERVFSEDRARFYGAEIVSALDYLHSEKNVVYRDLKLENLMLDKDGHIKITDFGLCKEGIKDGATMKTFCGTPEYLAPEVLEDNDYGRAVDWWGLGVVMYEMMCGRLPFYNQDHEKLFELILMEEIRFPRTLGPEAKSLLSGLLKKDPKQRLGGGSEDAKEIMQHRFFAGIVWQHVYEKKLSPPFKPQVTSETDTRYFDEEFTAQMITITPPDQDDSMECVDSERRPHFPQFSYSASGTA

In series [2] the target is T1, RAC-alpha serine/threonine-protein kinase. Kind of series: Inhibition of PKB at 20 uM by radioactive kinase assay relative to control. A digest of the protocol: as §1
Series [3] shares this target. Kind of series: Inhibition of PKB by radioactive kinase assay. In a few lines: as §1
The nature of series [4]: Stability in presence of trypsin and chymotrypsin assessed as peptide degradation at 1 mM after 2 hrs by HPLC. Format: ADME. As to conditions: isolated protein, 1000 µM. In a few lines: (§2)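 Peptide at 1 mM in 200 mM NH4HCO3, pH 8, is mixed with porcine pancreatic trypsin plus chymotrypsin (2.5 mg/ml solution) and incubated at 37 °C. Samples are taken every 30 min and quenched with 2% TFA/30% acetonitrile in water. Degradation is followed by HPLC and MALDI-TOF MS.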

Series [5] has as its target T1, RAC-alpha serine/threonine-protein kinase. Kind of series: Inhibition of PKB at 100 uM by radioactive kinase assay relative to control. A digest of the protocol: as §1
Series [6] is described as follows: Stability in presence of trypsin and chymotrypsin assessed as peptide degradation at 1 mM after 30 mins by HPLC. The class given is ADME. The conditions noted are these: read-out: Activity. In a few lines:
as §2

Series [7] concerns the target T1, RAC-alpha serine/threonine-protein kinase. The series is described as follows: Inhibition of PKB at 50 uM by radioactive kinase assay relative to control. In a few lines:
as §1

Series [8] can be described thus: Stability in presence of trypsin and chymotrypsin assessed as peptide degradation at 1 mM within 90 mins by HPLC. The class given is ADME. As to conditions: isolated protein, 1.5 h, 1000 µM. In a few lines:
as §2

A short description of series [9]: Stability in presence of trypsin and chymotrypsin assessed as peptide degradation at 1 mM within 30 mins by HPLC. The class given is ADME. As to conditions: isolated protein, 0.5 h, 1000 µM. In a few lines:
as §2

SMILES strings stand for the structures. Peptide text beside a SMILES is read from it.

For `CCC[C@H](NC(=O)[C@H](CCCNC(=N)N)NC(=O)[C@@H]1CCCN1C(=O)[C@H](CCCNC(=N)N)NC(=O)[C@H](CCCCN)NC(C)=O)C(=O)N[C@@H](Cc1ccc(O)cc1)C(=O)N[C@@H](CN)C(=O)N[C@@H](CCC(C)C)C(N)=O` (HELM PEPTIDE1{[ac].K.R.P.R.[Nva].Y.[NC[C@H](N[*:1])C(=O)[*:2]].[CC(C)CC[C@H](N[*:1])C(=O)[*:2]].[am]}$$$$V2.0), the results for the inhibition in [1] and in series [2] were 61% and 85%, respectively.

With `CCC[C@H](NC(=O)[C@H](CCCN=C(N)N)NC(=O)[C@@H]1CCCN1C(=O)[C@H](CCCN=C(N)N)NC(=O)[C@H](CCCN=C(N)N)NC(C)=O)C(=O)N[C@@H](Cc1ccc(O)cc1)C(=O)N[C@@H](CN)C(=O)N[C@@H](CCC(C)C)C(N)=O` (HELM PEPTIDE1{[ac].R.R.P.R.[Nva].Y.[NC[C@H](N[*:1])C(=O)[*:2]].[CC(C)CC[C@H](N[*:1])C(=O)[*:2]].[am]}$$$$V2.0), the IC50 in series [3] was found to be 1170 nM.

For the compound `CCC[C@H](NC(=O)[C@H](CCCN=C(N)N)NC(=O)[C@@H]1CCCN1C(=O)[C@@H](N)CCCN=C(N)N)C(=O)N[C@@H](Cc1ccc(O)cc1)C(=O)N[C@H](CS)C(=O)N[C@@H](CCC(C)C)C(N)=O`, in series [3], the IC50 stood at 400 nM.

Take `CCC[C@H](NC(=O)[C@H](CCCNC(=N)N)NC(=O)[C@@H]1CCCN1C(=O)[C@@H](N)CCCNC(=N)N)C(=O)N[C@@H](Cc1ccc(O)cc1)C(=O)N[C@@H](CN)C(=O)N[C@@H](CCC(C)C)C(N)=O` (HELM PEPTIDE1{R.P.R.[Nva].Y.[NC[C@H](N[*:1])C(=O)[*:2]].[CC(C)CC[C@H](N[*:1])C(=O)[*:2]].[am]}$$$$V2.0): the inhibition stood at 87% in series [1], 99% in [5], 96% in series [2] and 99% in series [7]. Further, the Stability entry in series [4] is “Unstable”. In addition, the metabolised at 0.5 h, 1000 µM in [6] worked out at 40%. The IC50 in series [3] stood at 940 nM.

With `CCC[C@H](NC(=O)[C@H](CCCNC(=N)N)NC(=O)[C@@H]1CCCN1C(=O)[C@H](CCCNC(=N)N)NC(=O)[C@@H](N)CCCNC(=N)N)C(=O)N[C@@H](Cc1ccc(O)cc1)C(=O)N[C@@H](CN)C(=O)N[C@@H](CCC(C)C)C(N)=O`, the inhibition in series [1] amounted to 88%; in series [2], 96%.

`CCC[C@H](NC(=O)[C@H](CCCNC(=N)N)NC(=O)[C@@H]1CCCN1C(=O)[C@H](CCCNC(=N)N)NC(=O)[C@H](N)CCCNC(=N)N)C(=O)N[C@@H](Cc1ccc(O)cc1)C(=O)N[C@@H](CN)C(=O)N[C@@H](CCC(C)C)C(=O)O`: the inhibition in series [2] is 69%.

In the case of `CCC[C@H](NC(=O)[C@H](CCCNC(=N)N)NC(=O)[C@H](C)N(C)C(=O)[C@@H](N)CCCNC(=N)N)C(=O)N[C@@H](Cc1ccc(O)cc1)C(=O)N[C@@H](CN)C(=O)N[C@@H](CCC(C)C)C(N)=O` (HELM PEPTIDE1{R.[meA].R.[Nva].Y.[NC[C@H](N[*:1])C(=O)[*:2]].[CC(C)CC[C@H](N[*:1])C(=O)[*:2]].[am]}$$$$V2.0), the results for the inhibition in series [1] and in [5] were 77% and 95%, respectively. In addition, the Stability result in series [8] and in series [9] was “Unstable” in each case. Also, in series [3], the IC50 came out at 2030 nM.

`CCC[C@H](NC(=O)[C@H](CCCNC(=N)N)NC(=O)[C@@H]1CCCN1C(=O)[C@H](CCCNC(=N)N)NC(=O)[C@@H](N)CCCCN)C(=O)N[C@@H](Cc1ccc(O)cc1)C(=O)N[C@@H](CN)C(=O)N[C@@H](CCC(C)C)C(N)=O`: the inhibition in series [1] came out at 73%; in series [2] it was 92%.

With `CCC[C@H](NC(=O)[C@H](CCCNC(=N)N)NC(=O)[C@@H]1CCCN1C(=O)[C@H](CCCNC(=N)N)NC)C(=O)N[C@@H](Cc1ccc(O)cc1)C(=O)N[C@@H](CN)C(=O)N[C@@H](CCC(C)C)C(N)=O` (HELM PEPTIDE1{[meR].P.R.[Nva].Y.[NC[C@H](N[*:1])C(=O)[*:2]].[CC(C)CC[C@H](N[*:1])C(=O)[*:2]].[am]}$$$$V2.0), the inhibition in series [1] was 85%; in series [5], 97%. Moreover, the IC50 in [3] was 920 nM.

Regarding `CCC[C@H](NC(=O)[C@H](CCCNC(=N)N)NC(=O)[C@@H]1CCCN1C(=O)[C@@H](N)CCCNC(=N)N)C(=O)N[C@@H](Cc1ccc(O)cc1)C(=O)N[C@H](CS)C(=O)N[C@@H](CCC(C)C)C(N)=O`, the inhibition in series [1] and in series [7] was 95% in each case.

As to `CCC[C@H](NC(=O)[C@H](CCCN=C(N)N)NC(=O)[C@@H]1CCCN1C(=O)[C@H](CCCN=C(N)N)NC(=O)[C@@H](N)CCCN=C(N)N)C(=O)N[C@@H](Cc1ccc(O)cc1)C(=O)N[C@@H](CN)C(=O)N[C@@H](CCC(C)C)C(N)=O`, in series [3], the IC50 turned out to be 840 nM.

For the compound `CCC[C@H](NC(=O)[C@H](CCCNC(=N)N)NC(=O)[C@@H]1CCCN1C(=O)[C@H](CCCNC(=N)N)NC(=O)[C@H](CCCNC(=N)N)NC(C)=O)C(=O)N[C@@H](Cc1ccc(O)cc1)C(=O)N[C@@H](CN)C(=O)N[C@@H](CCC(C)C)C(N)=O` (HELM PEPTIDE1{[ac].R.R.P.R.[Nva].Y.[NC[C@H](N[*:1])C(=O)[*:2]].[CC(C)CC[C@H](N[*:1])C(=O)[*:2]].[am]}$$$$V2.0), the inhibition in series [1] was determined as 83%; in series [2] it was 94%.

With `CCC[C@H](NC(=O)[C@H](CCCNC(=N)N)NC(=O)[C@@H]1CCCN1C(=O)[C@H](CCCNC(=N)N)NC(=O)[C@H](N)CCCNC(=N)N)C(=O)N[C@@H](Cc1ccc(O)cc1)C(=O)N[C@@H](CN)C(=O)N[C@@H](CCC(C)C)C(N)=O`, in series [2], the inhibition was found to be 40%.
